Source: the M2OR odorant receptor database

Assays:
Details in all cases: stereoisomer not certain
OR9G9 = test system: OR9G9
Method in brief: (§1)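 Assay methods differ from source to source, frequently being transient luciferase assays in mammalian cell lines. For each receptor–molecule pair, the label responsive (active) applies when the original authors judged the measured signal statistically different from baseline, and non-responsive (inactive) applies otherwise.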

OR8U9 (Homo sapiens) = OR8U9 (Homo sapiens) (UniProt P0C7N5)
Sequence of OR8U9 (Homo sapiens) (P0C7N5 whole entry): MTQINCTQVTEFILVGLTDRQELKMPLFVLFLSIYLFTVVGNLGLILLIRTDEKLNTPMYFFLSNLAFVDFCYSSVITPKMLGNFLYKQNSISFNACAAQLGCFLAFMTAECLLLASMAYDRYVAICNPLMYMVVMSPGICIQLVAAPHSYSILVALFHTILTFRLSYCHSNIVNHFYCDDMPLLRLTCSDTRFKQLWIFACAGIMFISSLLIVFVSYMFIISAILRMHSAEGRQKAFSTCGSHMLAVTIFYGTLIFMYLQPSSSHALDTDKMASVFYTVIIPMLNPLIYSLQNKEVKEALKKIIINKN
Method in brief: as §1

OR9A2 (Homo sapiens) = OR9A2 (Homo sapiens) (UniProt Q8NGT5)
Sequence of OR9A2 (Homo sapiens) (Q8NGT5 whole entry): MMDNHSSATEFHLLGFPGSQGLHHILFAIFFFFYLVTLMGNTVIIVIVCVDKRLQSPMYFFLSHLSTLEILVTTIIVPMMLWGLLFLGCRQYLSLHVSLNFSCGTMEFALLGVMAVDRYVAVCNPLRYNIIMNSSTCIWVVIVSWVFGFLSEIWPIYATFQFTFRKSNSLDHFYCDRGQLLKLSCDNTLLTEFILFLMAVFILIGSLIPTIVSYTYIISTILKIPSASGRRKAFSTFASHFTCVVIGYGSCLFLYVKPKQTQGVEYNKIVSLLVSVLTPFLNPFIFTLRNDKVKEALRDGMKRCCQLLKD
Method in brief: as §1

OR9A4 (Homo sapiens) = OR9A4 (Homo sapiens) (UniProt Q8NGU2)
Sequence of OR9A4 (Homo sapiens) (Q8NGU2 whole entry): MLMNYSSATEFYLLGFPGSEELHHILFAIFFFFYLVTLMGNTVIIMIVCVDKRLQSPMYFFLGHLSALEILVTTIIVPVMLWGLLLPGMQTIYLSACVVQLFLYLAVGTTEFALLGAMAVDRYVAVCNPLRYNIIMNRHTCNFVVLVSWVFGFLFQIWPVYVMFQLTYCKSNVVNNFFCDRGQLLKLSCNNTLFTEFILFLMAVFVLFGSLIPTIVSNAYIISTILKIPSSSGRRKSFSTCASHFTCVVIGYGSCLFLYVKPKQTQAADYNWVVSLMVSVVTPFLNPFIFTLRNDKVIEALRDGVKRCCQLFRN
Method in brief: as §1

OR9G1 (Homo sapiens) = OR9G1 (Homo sapiens) (UniProt Q8NH87)
Sequence of OR9G1 (Homo sapiens) (Q8NH87 whole entry): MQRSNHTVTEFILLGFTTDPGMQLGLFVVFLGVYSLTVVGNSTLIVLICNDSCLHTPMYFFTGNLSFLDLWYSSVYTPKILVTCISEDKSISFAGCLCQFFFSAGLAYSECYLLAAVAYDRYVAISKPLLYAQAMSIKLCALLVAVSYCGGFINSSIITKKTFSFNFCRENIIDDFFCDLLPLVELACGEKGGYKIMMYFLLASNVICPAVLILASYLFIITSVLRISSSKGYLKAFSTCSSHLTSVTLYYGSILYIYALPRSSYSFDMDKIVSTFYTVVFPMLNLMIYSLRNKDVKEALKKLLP
Method in brief: as §1

OR9G4 (Homo sapiens) = OR9G4 (Homo sapiens) (UniProt Q8NGQ1)
Sequence of OR9G4 (Homo sapiens) (Q8NGQ1 whole entry): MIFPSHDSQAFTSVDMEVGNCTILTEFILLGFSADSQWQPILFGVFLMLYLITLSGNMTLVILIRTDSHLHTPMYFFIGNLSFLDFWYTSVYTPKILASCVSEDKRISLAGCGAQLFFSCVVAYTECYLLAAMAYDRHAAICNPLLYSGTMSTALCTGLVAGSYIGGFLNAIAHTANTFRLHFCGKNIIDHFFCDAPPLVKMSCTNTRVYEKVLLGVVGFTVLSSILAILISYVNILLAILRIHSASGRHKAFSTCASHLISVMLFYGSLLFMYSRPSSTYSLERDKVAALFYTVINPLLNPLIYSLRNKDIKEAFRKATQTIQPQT
Method in brief: as §1

OR9G9 (Homo sapiens) = OR9G9 (Homo sapiens) (UniProt P0C7N8)
Sequence of OR9G9 (Homo sapiens) (P0C7N8 whole entry): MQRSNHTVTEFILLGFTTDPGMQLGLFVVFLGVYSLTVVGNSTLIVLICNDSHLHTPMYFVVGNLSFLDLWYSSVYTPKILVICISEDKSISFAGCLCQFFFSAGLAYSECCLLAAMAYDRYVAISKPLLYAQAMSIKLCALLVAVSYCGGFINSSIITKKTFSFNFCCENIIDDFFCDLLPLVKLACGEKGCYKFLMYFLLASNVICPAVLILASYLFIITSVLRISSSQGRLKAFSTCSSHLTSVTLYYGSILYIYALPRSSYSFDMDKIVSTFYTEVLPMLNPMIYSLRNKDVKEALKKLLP
Method in brief: as §1

OR9I1 (Homo sapiens) = OR9I1 (Homo sapiens) (UniProt Q8NGQ6)
Sequence of OR9I1 (Homo sapiens) (Q8NGQ6 whole entry): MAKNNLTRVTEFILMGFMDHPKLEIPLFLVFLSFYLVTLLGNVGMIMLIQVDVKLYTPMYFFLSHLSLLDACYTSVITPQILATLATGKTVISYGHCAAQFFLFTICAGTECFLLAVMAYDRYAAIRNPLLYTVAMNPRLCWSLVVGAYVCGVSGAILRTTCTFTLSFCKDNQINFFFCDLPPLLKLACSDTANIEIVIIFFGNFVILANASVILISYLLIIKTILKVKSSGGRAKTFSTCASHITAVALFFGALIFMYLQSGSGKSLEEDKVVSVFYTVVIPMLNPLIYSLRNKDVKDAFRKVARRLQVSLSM
Method in brief: as §1

OR9K2 (Homo sapiens) = OR9K2 (Homo sapiens) (UniProt Q8NGE7)
Sequence of OR9K2 (Homo sapiens) (Q8NGE7 whole entry): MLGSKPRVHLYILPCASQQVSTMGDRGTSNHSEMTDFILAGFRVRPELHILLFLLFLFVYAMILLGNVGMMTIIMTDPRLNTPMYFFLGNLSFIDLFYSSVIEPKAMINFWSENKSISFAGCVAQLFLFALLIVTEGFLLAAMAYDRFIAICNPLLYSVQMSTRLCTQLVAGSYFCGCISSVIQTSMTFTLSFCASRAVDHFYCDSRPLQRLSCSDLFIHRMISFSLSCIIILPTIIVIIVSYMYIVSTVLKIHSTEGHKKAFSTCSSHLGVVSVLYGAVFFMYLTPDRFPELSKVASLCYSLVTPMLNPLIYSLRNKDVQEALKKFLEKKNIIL
Method in brief: as §1

OR9Q1 (Homo sapiens) = OR9Q1 (Homo sapiens) (UniProt Q8NGQ5)
Sequence of OR9Q1 (Homo sapiens) (Q8NGQ5 whole entry): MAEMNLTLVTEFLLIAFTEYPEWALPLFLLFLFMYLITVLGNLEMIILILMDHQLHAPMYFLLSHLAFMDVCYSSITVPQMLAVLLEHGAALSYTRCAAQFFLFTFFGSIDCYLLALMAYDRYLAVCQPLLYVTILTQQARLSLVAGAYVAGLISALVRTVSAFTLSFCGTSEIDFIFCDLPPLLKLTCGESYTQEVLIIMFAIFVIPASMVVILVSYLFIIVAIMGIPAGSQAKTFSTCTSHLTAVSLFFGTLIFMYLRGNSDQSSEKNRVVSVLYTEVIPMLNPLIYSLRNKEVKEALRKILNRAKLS
Method in brief: as §1

OR9Q2 (Homo sapiens) = OR9Q2 (Homo sapiens) (UniProt Q8NGE9)
Sequence of OR9Q2 (Homo sapiens) (Q8NGE9 whole entry): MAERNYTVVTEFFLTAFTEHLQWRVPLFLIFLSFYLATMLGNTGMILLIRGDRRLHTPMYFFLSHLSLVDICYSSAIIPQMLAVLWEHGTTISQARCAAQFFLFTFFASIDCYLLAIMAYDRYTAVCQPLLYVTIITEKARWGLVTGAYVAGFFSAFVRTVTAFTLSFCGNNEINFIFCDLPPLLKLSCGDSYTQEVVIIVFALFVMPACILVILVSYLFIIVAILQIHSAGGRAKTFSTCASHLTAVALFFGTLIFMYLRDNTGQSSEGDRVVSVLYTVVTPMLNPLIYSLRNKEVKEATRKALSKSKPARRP
Method in brief: as §1

OR8U9 T2A Q3H Q293R = test system: OR8U9 T2A Q3H Q293R
Method in brief: as §1

OR8U9 = test system: OR8U9
Sequence of OR8U9 (as listed by the source): as the sequence (P0C7N5 whole entry) above, with Q293R counted along it
Method in brief: as §1

OR9A2 C304Y = test system: OR9A2 C304Y
Sequence of OR9A2 C304Y (as listed by the source, stated change not applied): as the sequence (Q8NGT5 whole entry) above, with C304Y counted along it
Method in brief: as §1

OR9G4 H6Y N206D V222A = test system: OR9G4 H6Y N206D V222A
Method in brief: as §1

OR9G4 N206D V222A = test system: OR9G4 N206D V222A
Method in brief: as §1

OR9K2 R207H = test system: OR9K2 R207H
Sequence of OR9K2 R207H (as listed by the source, stated change not applied): as the sequence (Q8NGE7 whole entry) above, with R207H counted along it
Method in brief: as §1

OR9Q1 A83T = test system: OR9Q1 A83T
Sequence of OR9Q1 A83T (as listed by the source, stated change not applied): as the sequence (Q8NGQ5 whole entry) above, with A83T counted along it
Method in brief: as §1

OR9Q2 C179R = test system: OR9Q2 C179R
Sequence of OR9Q2 C179R (as listed by the source, stated change not applied): as the sequence (Q8NGE9 whole entry) above, with C179R counted along it
Method in brief: as §1

[1] = molecular target: Olr226 (Rattus norvegicus) (UniProt P23270)
Sequence of Olr226 (Rattus norvegicus) (P23270 whole entry): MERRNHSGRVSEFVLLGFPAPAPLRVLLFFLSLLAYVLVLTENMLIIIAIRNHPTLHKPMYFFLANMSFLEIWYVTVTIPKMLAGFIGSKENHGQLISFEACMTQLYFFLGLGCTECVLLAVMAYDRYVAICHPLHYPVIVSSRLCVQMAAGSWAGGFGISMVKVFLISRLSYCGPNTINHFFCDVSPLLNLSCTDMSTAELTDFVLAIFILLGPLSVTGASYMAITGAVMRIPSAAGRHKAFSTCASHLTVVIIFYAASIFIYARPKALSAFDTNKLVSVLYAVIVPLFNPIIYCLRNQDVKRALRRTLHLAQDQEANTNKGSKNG
Method in brief: as §1

Measured: odorant receptor agonist call

Sequence of OR9G9 (as listed by the source): as the sequence (P0C7N8 whole entry) above, with C193G counted along it

O=CC=Cc1ccccc1
active: OR9G9

Cc1c([N+](=O)[O-])c(C)c([N+](=O)[O-])c(C(C)(C)C)c1[N+](=O)[O-]
inactive: OR8U9 (Homo sapiens) | OR9A2 (Homo sapiens) | OR9A4 (Homo sapiens) | OR9G1 (Homo sapiens) | OR9G4 (Homo sapiens) | OR9G9 (Homo sapiens) | OR9I1 (Homo sapiens) | OR9K2 (Homo sapiens) | OR9Q1 (Homo sapiens) | OR9Q2 (Homo sapiens)

C=CCOC(=O)Cc1ccccc1
not listed: OR9G9 (Homo sapiens) | [1]
inactive: all other assays above

CC(C=O)Cc1ccc2c(c1)OCO2 (stereo not given)
inactive: [1]
